From ChEMBL document CHEMBL1140046, “Novel and potent inhibitors of 5-lipoxygenase product synthesis based on the structure of pirinixic acid” (J Med Chem, 2008) come the findings set out here.

Experiment [1] deals with T1, Polyunsaturated fatty acid 5-lipoxygenase (Homo sapiens) (UniProt P09917).
T1 sequence (whole entry): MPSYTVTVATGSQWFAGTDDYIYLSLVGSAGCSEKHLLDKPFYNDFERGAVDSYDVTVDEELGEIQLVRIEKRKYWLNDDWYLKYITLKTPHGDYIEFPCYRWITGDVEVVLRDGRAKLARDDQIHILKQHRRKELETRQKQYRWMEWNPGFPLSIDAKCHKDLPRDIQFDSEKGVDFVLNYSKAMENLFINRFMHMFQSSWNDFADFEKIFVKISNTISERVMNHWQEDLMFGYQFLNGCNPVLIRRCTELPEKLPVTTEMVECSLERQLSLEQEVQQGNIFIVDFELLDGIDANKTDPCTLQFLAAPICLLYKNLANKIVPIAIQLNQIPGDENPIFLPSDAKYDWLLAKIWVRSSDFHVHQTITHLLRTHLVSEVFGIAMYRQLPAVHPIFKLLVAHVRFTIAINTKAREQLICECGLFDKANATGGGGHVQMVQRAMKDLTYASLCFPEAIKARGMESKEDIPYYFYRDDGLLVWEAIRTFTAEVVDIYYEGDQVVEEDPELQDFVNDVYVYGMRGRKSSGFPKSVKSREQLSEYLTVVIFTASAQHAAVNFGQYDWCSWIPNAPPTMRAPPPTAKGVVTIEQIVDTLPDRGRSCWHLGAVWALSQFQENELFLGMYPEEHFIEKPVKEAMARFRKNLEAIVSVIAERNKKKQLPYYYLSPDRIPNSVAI
Put plainly: Inhibition of 5-lipoxygenase in human intact polymorphonuclear leukocytes assessed as suppression of A23187-induced product formation at 10 uM. More on the design: scale not given: the % may be the effect or the level left. The gist of the method:
(§1)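 Human PMNL were isolated from donor venous blood by dextran sedimentation, Nycoprep centrifugation and hypotonic lysis. 5 × 10^6 cells in 1 mL PBS pH 7.4 with 1 mg/mL glucose and 1 mM CaCl2 were preincubated 15 min at RT. Stimulation was with 2.5 µM A23187 plus 20 µM AA for 10 min at 37 °C. Methanol stop, PGB1 internal standard, HPLC of LTB4, its all-trans isomers and 5-H(P)ETE.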

Experiment [2] has as its target T1, Polyunsaturated fatty acid 5-lipoxygenase (Homo sapiens). Put plainly: Inhibition of 5-lipoxygenase in human intact polymorphonuclear leukocytes assessed as suppression of A23187-induced product formation at 1 uM. Further details: scale not given: the % may be the effect or the level left. In short, it runs like this: as §1
Experiment [3] has the same target. Put plainly: Inhibition of human recombinant 5-lipoxygenase expressed in Escherichia coli MV1190 assessed as suppression of CaCl2/arachidonic acid-induced product formation at 1 uM. Further details: scale not given: the % may be the effect or the level left.
Experiment [4] shares this target. As to the kind of experiment: Inhibition of human recombinant 5-lipoxygenase expressed in Escherichia coli MV1190 assessed as suppression of CaCl2/arachidonic acid-induced product formation at 30 uM. Further details: scale not given: the % may be the effect or the level left.
Experiment [5] addresses T2, Polyunsaturated fatty acid 5-lipoxygenase (Homo sapiens, UniProt P09917).
T2 sequence (P09917 whole entry): T1 sequence (whole entry)
As to the kind of experiment: Inhibition of 5-lipoxygenase in human intact polymorphonuclear leukocytes assessed as suppression of A23187-induced product formation. The gist of the method: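 Same PMNL assay: 15 min RT preincubation, then 2.5 µM A23187 plus 20 µM exogenous AA for 10 min at 37 °C. HPLC read-out as ng 5-LO products per 10^6 cells. IC50 approximated by linear interpolation around 50% activity from 4-5 concentrations; mean ± SE, n = 3-5.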

For experiment [6], the target named is T2, Polyunsaturated fatty acid 5-lipoxygenase. Put plainly: Inhibition of human recombinant 5-lipoxygenase expressed in Escherichia coli MV1190 assessed as suppression of CaCl2/arachidonic acid-induced product formation.

The source made the active and inactive calls. The calls are words filed in the database; no cut-off is given here.

For the compound `CCOC(=O)CSc1nc(Cl)cc(OCc2ccc3ncccc3c2)n1`, the values for the Activity in experiment [1] and in experiment [2] were 3.9% and 80%, respectively.

Consider `CCCCCCC(Sc1nc(Cl)cc(Oc2ccc3ncccc3c2)n1)C(=O)O` (configuration not stated), for which the Activity in experiment [3] is 93.7%; in experiment [1], 10.7%; in experiment [4], 72.6%; in experiment [2], 91.4%.

By IC50 is commonly meant the concentration that gives 50% inhibition. On to `CCOC(=O)C(Sc1nc(Cl)cc(Nc2cccc(C)c2C)n1)c1ccccc1` (configuration not stated), for which the IC50 in experiment [5] is 1800 nM. Also, the Activity in experiment [1] worked out at 18.7%; in experiment [2], 53.1%.

In the case of `CCCCCCC(Sc1nc(Cl)cc(Oc2ccc3ncccc3c2)n1)C(=O)OCC` (configuration not stated), the Activity in experiment [3] amounted to 79.1%; in experiment [1] it was 4.5%; in experiment [4], 59.2%; in experiment [2], 67.4%. In experiment [5], the half-inhibitory concentration (IC50) came out at 1700 nM.

With `CCCCCCC(Sc1nc(Cl)cc(Nc2ccc3ncccc3c2)n1)C(=O)O` (configuration not stated), the Activity in experiment [3] came to 95.4%; in experiment [1], 20.1%; in experiment [4], 52.7%. For the same compound, in experiment [6], the half-maximal inhibitory concentration (IC50) is 34000 nM. In addition, the result in experiment [2] was inactive.

Consider `CCCCCCC(Sc1nc(Cl)cc(NCc2ccc3ncccc3c2)n1)C(=O)O` (configuration not stated), for which the Activity was found to be 95.6% in experiment [3], 26.7% in experiment [1], 51% in experiment [4] and 87.6% in experiment [2]. The IC50 in experiment [6] is 31000 nM.

Consider `CCOC(=O)C(Sc1nc(Cl)cc(Nc2ccc3ncccc3c2)n1)c1ccccc1` (configuration not stated), for which the half-maximal inhibitory concentration (IC50) in experiment [5] came out at 1200 nM. Further, the Activity in experiment [1] was found to be 3.5%; in experiment [2] it was 52.7%.

`Cc1cccc(Nc2cc(Cl)nc(SCC(=O)O)n2)c1C`: the result in experiment [1] and in experiment [2] was inactive.

Consider `CCOC(=O)C(C)Sc1nc(Cl)cc(Nc2cccc(C)c2C)n1` (configuration not stated), for which the Activity in experiment [1] turned out to be 22.8%. For the same compound, the outcome in experiment [2] was inactive.

As for `CCCCCCC(Sc1nc(Cl)cc(NCc2ccc3ncccc3c2)n1)C(=O)OCC` (configuration not stated), the Activity in experiment [3] was 70.7%; in experiment [1], 11.4%; in experiment [4], 56%; in experiment [2] it was 57.4%. Moreover, the IC50 is 1400 nM in experiment [5] and 37000 nM in experiment [6].

For `CCCCCCC(Sc1nc(Cl)cc(Nc2cccc(C)c2C)n1)C(=O)OCC` (configuration not stated), the Activity in experiment [1] was 30.5%; in experiment [2], 84.9%.

On to `O=C(O)C(Sc1nc(Cl)cc(Nc2ccc3ncccc3c2)n1)c1ccccc1` (configuration not stated), for which the Activity in experiment [1] amounted to 69.1%. The result in experiment [2] was inactive.

Turning to `O=C(O)CSc1nc(Cl)cc(Oc2ccc3ncccc3c2)n1`, the result in experiment [1] and in experiment [2] was inactive.

For the compound `CCOC(=O)CSc1nc(Cl)cc(Nc2cccc(C)c2C)n1`, the Activity came to 77.7% in experiment [1] and 76.9% in experiment [2].

In the case of `Cc1cccc(Nc2cc(Cl)nc(SC(C)C(=O)O)n2)c1C` (configuration not stated), the result in experiment [1] and in experiment [2] was inactive.

Take `CCOC(=O)C(C)Sc1nc(Cl)cc(Nc2ccc3ncccc3c2)n1` (configuration not stated): the Activity in experiment [1] came to 12%. Also, the outcome in experiment [2] was inactive.

Consider `CC(=O)N(O)C/C=C/c1cccc(Oc2ccccc2)c1`, for which the Activity came to 10.8% in experiment [3] and 3.3% in experiment [2].

As to `CCCCC(Sc1nc(Cl)cc(Nc2ccc3ncccc3c2)n1)C(=O)O` (configuration not stated), in experiment [1], the Activity came to 50%. The result in experiment [2] was inactive.

For the compound `O=C(O)CSc1nc(Cl)cc(Nc2ccc3ncccc3c2)n1`, the outcome in experiment [1] and in experiment [2] was inactive.

As to `Cc1cccc(Nc2cc(Cl)nc(SC(C(=O)O)c3ccccc3)n2)c1C` (configuration not stated), the outcome in experiment [1] and in experiment [2] was inactive.

On to `O=C(O)CSc1nc(Cl)cc(Nc2cccc3c2CCC3)n1`, for which the concentration for half-maximal inhibition (IC50) in experiment [5] stood at 3900 nM. The Activity in experiment [1] stood at 14.5%; in experiment [2], 71.1%.

Turning to `CCOC(=O)CSc1nc(Cl)cc(Oc2ccc3ncccc3c2)n1`, in experiment [1], the Activity was 77.6%. In addition, in experiment [2], the outcome was inactive.

Turning to `CCCCCCC(Sc1nc(Cl)cc(Nc2ccc3ncccc3c2)n1)C(=O)OCC` (configuration not stated), the Activity in experiment [3] was 68.2%; in experiment [1], 4%; in experiment [4], 43.8%; in experiment [2], 27.9%. Also, the IC50 in experiment [5] turned out to be 600 nM; in experiment [6], 19000 nM.

With `CCOC(=O)CSc1nc(Cl)cc(Nc2cccc3c2CCC3)n1`, the half-inhibitory concentration (IC50) in experiment [5] turned out to be 3200 nM. For the same compound, the figures for the Activity in experiment [1] and in experiment [2] were 8.9% and 65.2%, respectively.

Regarding `CCCCCCC(Sc1nc(Cl)cc(Nc2cccc(C)c2C)n1)C(=O)O` (configuration not stated), the IC50 in experiment [5] worked out at 4100 nM. In addition, the results for the Activity in experiment [1] and in experiment [2] were 28.9% and 64.3%, respectively.

`CC(Sc1nc(Cl)cc(Nc2ccc3ncccc3c2)n1)C(=O)O` (configuration not stated): the result in experiment [1] and in experiment [2] was inactive.

For `CCCCC(Sc1nc(Cl)cc(Nc2ccc3ncccc3c2)n1)C(=O)OCC` (configuration not stated), the IC50 in experiment [5] was 1100 nM. In addition, the figures for the Activity in experiment [1] and in experiment [2] were 1.6% and 51.8%, respectively.

With `CCOC(=O)CSc1nc(Cl)cc(Nc2ccc3ncccc3c2)n1`, the concentration for half-maximal inhibition (IC50) in experiment [5] came to 2600 nM. Further, the Activity amounted to 12.3% in experiment [1] and 86.3% in experiment [2].
